# In the library only some 3.5% were active in any assay of this set; here they are far more common.
# MrgX1 agonist: agonists of human MrgX1 receptor, primary screen, HEK293 cells, Fluo-4 calcium flux | Fluo-4 calcium fluorescence, agonist mode; hits give high values | B-score at 10 µM | hit rate 0.44% among 310,000;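 active means calcium response B-score plate-corrected fluorescence ratio at least 3 library SD, with starting fluorescence B-score inside 5 SD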
# Target sequence (Q96LB2 whole entry, looked up): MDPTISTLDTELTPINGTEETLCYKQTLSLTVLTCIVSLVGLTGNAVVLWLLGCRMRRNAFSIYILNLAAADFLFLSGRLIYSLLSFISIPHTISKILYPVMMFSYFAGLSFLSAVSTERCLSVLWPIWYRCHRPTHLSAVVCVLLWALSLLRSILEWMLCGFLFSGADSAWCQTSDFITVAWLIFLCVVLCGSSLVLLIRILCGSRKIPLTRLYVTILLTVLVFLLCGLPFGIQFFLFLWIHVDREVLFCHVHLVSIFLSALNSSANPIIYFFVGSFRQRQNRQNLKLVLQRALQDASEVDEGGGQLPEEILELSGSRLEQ
#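 Material: HEK293 cells stably expressing human MrgX1 receptor | Quantity: 15,000 cells per well | Times: Cells plated overnight, dye loaded 0.5 h 37 °C, 0.5 h room temperature | Measured by: Kinetic Fluo-4 NW fluorescence of intracellular calcium | Control set: Positive and negative controls per plate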
# RGS4 pot: RGS4 potentiators or activators, primary screen, cell-based, HEK293 M3R inducible RGS4, calcium flux | carbachol calcium flux Fluo4; hits give low values | B-score at 10 µM | hit rate 0.92% among 310,000 | AID 463111, 2010;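 active means B-score of the integrated calcium signal more than 4 SD below the library mean, with starting fluorescence not abnormally high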;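 further: negative B-score means reduced calcium response which marks RGS4 activation or potentiation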
#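 System: HEK293 FlpIn-TREx cells, stable M3R, doxycycline-inducible RGS4. Timing: overnight RGS4 induction, 30 min dye load 37 °C, 20 min compound RT. Also added: carbachol, ECmax concentration. Measured by: Fluo4 fluorescence kinetic imaging of calcium. Evaluation: integrated calcium ratio converted to B score.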
# MrgX1 antagonist: antagonists of human MrgX1 receptor, primary screen, HEK293 cells, Fluo-4 calcium flux | Mas-related G-protein coupled receptor member X1 (Homo sapiens), Q96LB2 | BAM8-22 antagonism; hits give low values | B-score at 10 µM | hit rate 1.3% among 310,000;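 active means calcium-response B-score plate-corrected more than 3 library SD below zero, starting fluorescence within 5 deviations, no agonist response on first addition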;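 further: peak minus trough fluorescence over baseline after final BAM8-22 challenge near maximal dose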
# MrgX1 allo act: positive allosteric modulators of MrgX1, primary screen, HEK293 cells, Fluo-4 calcium flux | Mas-related G-protein coupled receptor member X1 (Homo sapiens), Q96LB2 | FDSS; hits give high values | hit rate 0.63% among 310,000 | B-score at 10 µM | AID 588675, 2011;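 active means plate-corrected calcium response at least 3 library SD above typical, normal starting fluorescence, not activating the receptor alone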;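 further: compound read alongside a low EC10 to EC30 dose of BAM8-22 agonist; peak minus trough fluorescence over baseline measured at the second addition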
# RGS4 block: RGS4 inhibitors, primary screen, cell-based, HEK293 M3R inducible RGS4, calcium flux; Regulator of G-protein signaling 4 (Homo sapiens), P49798; Fluo-4 calcium flux; hits give high values; triggered by carbachol at its EC20; B-score at 10 µM; hit rate 0.45% among 310,000;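 active means B-score, a plate-corrected calcium signal, over three deviations above library mean, with baseline fluorescence within five deviations of library mean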;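 further: RGS4 expression induced by doxycycline in cells with stable M3 receptor; B-score is computed from the integrated fluorescence ratio over baseline after carbachol; higher B-score means a larger calcium signal and so more RGS4 inhibition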
# Target sequence (P49798 whole entry, looked up): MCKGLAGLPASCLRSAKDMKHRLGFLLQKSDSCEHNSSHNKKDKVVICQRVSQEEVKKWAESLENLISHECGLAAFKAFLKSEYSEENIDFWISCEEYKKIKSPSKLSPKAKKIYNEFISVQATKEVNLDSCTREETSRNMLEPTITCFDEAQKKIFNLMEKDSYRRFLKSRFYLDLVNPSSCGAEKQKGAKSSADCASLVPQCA
# MrgX1 ant reconf: MrgX1 receptor antagonists, duplicate retest, confirmation, HEK293 cells, Fluo-4 calcium flux | AID 602420, 2012 | hit rate 19% among 2,300 | BAM8-22 calcium flux; hits give low values | remaining BAM8-22 calcium response % of control (hits give low values), % at 10 µM | shares compounds with MrgX1 antagonist;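 active means remaining agonist calcium response no higher than 100% minus 3 SD of agonist-only control wells, with starting fluorescence near control levels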;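 further: agonist BAM8-22 given at a near maximal EC90 to ECmax level; peak minus minimum fluorescence divided by baseline after agonist addition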
# HEK293 Ca flux: nonspecific calcium signal in parental HEK293, confirmation, counter-screen for MrgX1 antagonist project, parental HEK293 cells, Fluo-4 calcium flux. shares compounds with MrgX1 antagonist. Fluo-4 calcium fluorescence, FDSS. AID 624111, 2012. hit rate 2% among 4,000. fluorescence ratio F(max-min)/F0 at 10 µM;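 active means duplicate-averaged calcium fluorescence ratio at least three times the standard deviation of buffer wells, a nonspecific response in parental cells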
# HEK293 Ca counter: calcium response in parental HEK293 cells, primary screen, counter-screen for MrgX1 allosteric activator project, cell-based, Fluo-4 calcium flux, duplicate; shares compounds with MrgX1 antagonist; Fluo-4 fluorescence ratio; hits give high values; fluorescence ratio F(max-min)/F0 at 10 µM; hit rate 0.4% among 4,000;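 active means calcium fluorescence ratio, averaged over duplicates, at least 3 SD of the buffer-well ratio, meaning a nonspecific response in receptor-free cells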;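 further: untransfected parental HEK293 lacking MrgX1 used as counterscreen for MrgX1 allosteric activators; fluorescence change taken during the second addition on a kinetic imager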
# HEK293 Ca cntr2: calcium response in parental HEK293 cells, primary screen, counter-screen for MrgX1 agonist project, cell-based, Fluo-4 calcium flux, duplicate, agonist mode | shares compounds with MrgX1 antagonist | Fluo-4 calcium fluorescence (FDSS); hits give high values | fluorescence ratio F(max-min)/F0 at 10 µM | hit rate 8.7% among 4,000 | AID 624115, 2012;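 active means calcium fluorescence ratio at least three times the spread of buffer wells, meaning a non-specific response in parental cells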
# * hit, by the source's call; i = inactive; . = no result given.
SMILES,MrgX1 agonist,RGS4 pot,MrgX1 antagonist,MrgX1 allo act,RGS4 block,MrgX1 ant reconf,HEK293 Ca flux,HEK293 Ca counter,HEK293 Ca cntr2
COc1cccc(CC2(CO)CCCN(Cc3c(C)cc(C)cc3-n3cccn3)C2)c1 (stereo not given),i,i,i,i,i,.,.,.,.
CCOC(=O)C(NC(=O)Nc1ccc(C(N)=O)cc1)(c1ccccc1)C(F)(F)F (stereo not given),i,i,i,i,i,.,.,.,.
CC(C)N(CCNC(=O)C1CCCN(c2ncnc3c2nc2n3CCCCC2)C1)Cc1ccccc1 (stereo not given),i,i,i,i,i,.,.,.,.
CCOC(=O)c1cccc(NC(=O)CSc2nc(N)cc(N)n2)c1,i,i,-7.7*,i,i,i,i,i,i
CC(=O)N(c1cccc(Br)c1)c1nc(C)cc(C)c1C#N,i,i,i,i,i,.,.,.,.
CC(=O)Nc1ccc2c(c1)CCCC2=O,i,i,-4.6*,i,i,77%*,i,i,i
COc1ccc(NC(=O)NCc2cccnc2)cc1,i,i,-7.6*,i,i,i,i,i,i
CSc1cccc(NC(=O)c2nnn(CC(=O)Nc3cc(C)cc(C)c3)c2N)c1,i,i,i,i,i,.,.,.,.
CS(=O)(=O)n1nc(OC(=O)c2cc(Br)ccc2Cl)cc1N,i,i,i,i,i,.,.,.,.
CN(CC(=O)Nc1c(Cl)cccc1Cl)C(=O)c1ccc2nc[nH]c2c1,i,i,-7.1*,i,i,73%*,i,i,i
CCCCn1c(N)c(N(CCOC)C(=O)CSc2nnc(C)n2-c2ccc(OC)cc2)c(=O)[nH]c1=O,i,i,i,i,i,.,.,.,.
COc1ccc(C(=O)N/N=C/c2c(CO)cnc(C)c2O)cc1,i,i,i,i,i,.,.,.,.
O=C(CNC(=O)c1ccc(Br)o1)Nc1cccc(S(=O)(=O)N2CCOCC2)c1,i,i,i,i,i,.,.,.,.
COc1cccc(N=C2NC(=O)/C(=C/c3cc([N+](=O)[O-])ccc3O)S2)c1,i,i,-11*,i,i,i,i,i,i
Cc1ccc(NC(=O)Cc2ncc(C(F)(F)F)cc2Cl)cc1Cl,i,i,i,i,i,.,.,.,.
CC(C)CCNC(=O)c1cc(-c2ccncc2)nc2ccc(S(=O)(=O)N3CCOCC3)cc12,i,i,-8.3*,i,i,i,i,i,i
CCOc1ccc(N2C(=O)S/C(=C\c3cc(OC)c(OC)c(OC)c3)C2=O)cc1,i,i,i,i,i,.,.,.,.
Cc1oc(CC(C)C)c(CN)c1C(=O)O,i,i,-4.6*,i,i,i,i,i,i
O=C(O)Cn1c(=O)c2c3c(sc2n(Cc2ccccc2F)c1=O)CCCC3,i,i,i,i,i,.,.,.,.
O=S(=O)(c1ccccc1Cl)N1CCC(O)(c2ccc3c(c2)OCO3)CC1,i,i,-4.9*,i,i,i,i,i,i
Cc1ccc(C2=NN3C(C(=O)c4ccccc4)Oc4ccccc4C3C2)cc1 (stereo not given),i,i,i,i,i,.,.,.,.
O=C(O)c1ccc(-n2c(=O)c3ccccc3c3ccccc3c2=O)cc1,i,i,-6.3*,i,i,i,i,i,i
CC1CCN(C(=O)C2CCC(CNS(=O)(=O)c3cccc4cccnc34)CC2)CC1 (stereo not given),i,i,-5.3*,i,i,i,i,i,i
CCOc1ccc(-n2ccnc(SCC(=O)NCCc3ccccc3)c2=O)cc1,i,i,i,i,i,.,.,.,.
O=C(NCCCN1CCCC1)c1cc2c(Cl)nc3ccccc3c2s1,i,i,-7.7*,i,i,i,i,i,i
SMILES,MrgX1 agonist,RGS4 pot,MrgX1 antagonist,MrgX1 allo act,RGS4 block,MrgX1 ant reconf,HEK293 Ca flux,HEK293 Ca counter,HEK293 Ca cntr2
COc1ccccc1CNC(=O)[C@@H]1CCCN1S(=O)(=O)c1ccc(C)cc1,i,i,-6.6*,i,i,i,i,i,i
COc1ccc(COc2ccc(S(=O)(=O)N3CCCC3)cc2C(N)=O)cc1F,i,i,i,i,i,.,.,.,.
CCCCN(C)C(=S)Nc1ccc(Oc2ccccc2)cc1,i,i,-6.3*,i,i,i,i,i,i
Nc1nonc1-c1noc(CCCN2C(=O)c3ccccc3C2=O)n1,i,i,-6.6*,i,i,i,i,i,i
COc1cc(-c2nc3ccccn3c2NCc2ccccc2)ccc1SC1CCCCC1,i,i,i,i,i,.,.,.,.
COc1cc2nc(Nc3ccc(F)cc3)nc(N)c2cc1OC,i,i,-6.1*,i,i,66%*,i,i,i
COCCn1nnnc1CN1CCN(C(=O)c2ccco2)CC1,i,i,-6.3*,i,i,i,i,i,i
COc1ccc(OC)c(NC(=O)C23CC4CC(C2)CC(n2cnc(Br)n2)(C4)C3)c1,i,i,-5.2*,i,i,i,i,i,i
COc1cccc(Nc2nc(NCC3CCCO3)c3ccccc3n2)c1 (stereo not given),i,i,-6.1*,i,i,20%*,i,i,i
CCN1CCN(C(=O)CCNC(=O)Cn2cnc3ccccc3c2=O)CC1,i,i,i,i,i,.,.,.,.
O=C(COc1ccccc1Cl)Nc1ccc2c(c1)C(=O)NC2=O,i,i,i,i,i,.,.,.,.
COc1ccc(-c2csc(NC(=O)CSc3nc(C)nc4sc(C(=O)O)c(C)c34)n2)cc1,i,i,-6.4*,i,i,72%*,i,i,i
O=C(C1CC1)N1N=C(c2ccccc2)CC1(O)C(F)(F)F (stereo not given),i,i,i,i,i,.,.,.,.

# Compound activity (PubChem)
